Bioassay records deposited in PubChem by several laboratories.
NPY-Y2 antag: NPY-Y2 receptor antagonists, primary screen, cell-based | Neuropeptide Y receptor type 2 (Homo sapiens), P49146 | 0.99% of 140,000 active | NPY-Y2 expressing cells, antagonist mode | inhibition, % at 2.7 µM; in the data active = inhibition above about 17%
Target sequence (P49146 whole entry, looked up): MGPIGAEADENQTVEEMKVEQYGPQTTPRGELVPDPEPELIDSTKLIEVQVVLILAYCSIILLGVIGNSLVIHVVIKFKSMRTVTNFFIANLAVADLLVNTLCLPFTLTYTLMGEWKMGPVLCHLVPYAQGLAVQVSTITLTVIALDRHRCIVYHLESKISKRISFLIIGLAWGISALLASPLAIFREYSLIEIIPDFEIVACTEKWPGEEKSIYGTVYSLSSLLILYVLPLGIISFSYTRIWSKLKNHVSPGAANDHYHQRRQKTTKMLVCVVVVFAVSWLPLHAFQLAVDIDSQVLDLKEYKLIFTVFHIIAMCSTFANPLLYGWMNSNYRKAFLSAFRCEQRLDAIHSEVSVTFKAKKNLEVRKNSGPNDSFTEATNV
NPY1 pot ag: NPY-Y1 receptor potentiators or agonists, primary screen, cell-based; Neuropeptide Y receptor type 1 (Homo sapiens), P25929; NPY-Y1 expressing cells, potentiator/agonist activation; activation, % at 3.6 µM; 0.37% of 220,000 active; in the data active = activation above about 33%, passing the limit was not always enough;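 also: cells stimulated with NPY at EC10 then isoproterenol at EC100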
m-calpain inh: inhibitors of pig calpain II, primary screen, biochemical, fluorogenic peptide substrate, 1536-well. 0.37% of 220,000 active. purified calpain II, 30 min. inhibition, % at 16 µM;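 active = inhibition above about 50%, limit read from the data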
NPY2 pot ag: NPY-Y2 potentiators or agonists, primary screen, cell-based | cells expressing NPY-Y2, potentiator/agonist read-out | 0.45% of 220,000 active | activation, % at 3.6 µM | Neuropeptide Y receptor type 2 (Homo sapiens), P49146; in the data active = activation above about 27%;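 also: cells stimulated with NPY near EC25 plus isoproterenol at EC100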
TbHK1 inh: Trypanosoma brucei hexokinase 1 inhibitors, primary screen, biochemical, G6PDH-coupled NADH absorbance, MLSCN library; hexokinase 1 [Trypanosoma brucei]; recombinant TbHK1, G6PDH-coupled NADH A340; inhibition, % at 10 µM; 0.11% of 220,000 active;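 active = inhibition of 50% or more in the single-dose primary screen; inactive = inhibition below 50%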
NPY Y1 blocker: NPY-Y1 receptor antagonists, primary screen, cell-based | inhibition, % at 3.6 µM | 1% of 200,000 active | HEK293-CNG Y1 cells, membrane potential fluorescence; NPY at EC95, then isoproterenol;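 active = inhibition above the campaign mean inhibition of all tested compounds plus 3 SD, cut at about 20% in these data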
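Material: Y1- and CNG-channel-expressing HEK293 cells / Probe or stimulus: NPY 25 nM then isoproterenol 1 µM plus Ro 20-1724 25 µM / Doses: 3.6 µM single dose, DMSO 0.4% / Schedule: compound incubation 1 h at room temperature, readout 45 min post-stimulation / Signal: membrane potential fluorescence / Benchmarks: isoproterenol-only wells as full block versus NPY-plus-isoproterenol wells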
Of the large screens only hits and unclear results are named; the others gave an inactive call. Sampled rows, rich in hits. Any-hit rate of the full collection: about 2.3%.

Cc1ccc(NC(=O)C2=C(c3ccccc3)S(=O)(=O)CCS2(=O)=O)cc1	NPY1 pot ag 56, NPY2 pot ag 55 (no result: NPY-Y2 antag)
COc1ccc(N2CCN(c3nc4c(c(=O)n(C)c(=O)n4C)n3Cc3ccccc3)CC2)cc1	none
Cc1cccnc1NC(=S)Nc1ccc(Br)cc1Cl	none (no result: NPY-Y2 antag)
Cn1c(=O)c2c(nc(NCCCN3CCOCC3)n2Cc2ccc(Cl)c(Cl)c2)n(C)c1=O	NPY-Y2 antag 23.2, NPY Y1 blocker 20.4 (no result: m-calpain inh)
Cc1csc(NC(=O)CSc2nsc(SCC(=O)Nc3nc(C)cs3)c2C#N)n1	none
Nc1ccc(-c2cc(-c3cccc(N)c3)nc(-c3ccccc3)n2)cc1	NPY1 pot ag 54, NPY2 pot ag 45
Cc1cccc(NC(=O)CN2C(=O)N/C(=C/c3cc(C)n(-c4cccnc4)c3C)C2=O)c1	m-calpain inh 50.5 (no result: NPY-Y2 antag)
c1ccc(Cn2c3ccccc3c3nnc(SCCN4CCCCC4)nc32)cc1	none (no result: NPY-Y2 antag, NPY Y1 blocker)
CCn1nnc(NC(=O)COc2ccc([N+](=O)[O-])cc2)n1	none (no result: NPY-Y2 antag, NPY Y1 blocker)
COc1cccc(S(=O)(=O)NCc2ccc(C(=O)Nc3ccc(Cl)c(Cl)c3)cc2)c1	NPY1 pot ag 44
c1ccc2c(N3CCCCC3)nc(N3CCCC3)nc2c1	NPY-Y2 antag 32, NPY Y1 blocker 56
COc1ccc(NC(=O)c2ccc(CNS(=O)(=O)c3cccc(OC)c3)cc2)cc1	none
COc1ccc(Cc2noc(CN3CCN(Cc4csc(C)n4)CC3)n2)cc1OC	none (no result: NPY-Y2 antag)
CCn1c(=NC(=O)C2COc3ccccc3O2)sc2c(OC)ccc(OC)c21 (configuration not stated)	none (no result: NPY-Y2 antag, NPY Y1 blocker)
Cc1ccc(C)c(Cn2nnc3c(=O)[nH]c(C(=O)NCC4CCCO4)nc32)c1 (configuration not stated)	none
Cc1cccc(N2C(=O)C(Oc3ccc(Cl)cc3Cl)C2C=O)c1C (configuration not stated)	NPY1 pot ag 54
CC(=O)N1CCN(Cc2nc3cc(NC(=O)NC4CCCCC4)ccc3n2C)CC1	none (no result: NPY-Y2 antag)
NC(=O)C1CCN(C(=O)Nc2csc3ccccc23)CC1	none (no result: NPY-Y2 antag, NPY Y1 blocker)
Cc1cc2c(OCC(O)CNC(C)(C)C)cccc2[nH]1 (configuration not stated)	NPY1 pot ag 111.0, NPY2 pot ag 104.6
COc1ccc(N=CC2=C(Nc3ccc(OC)cc3)c3c(C)nn(-c4ccccn4)c3CC2)cc1	NPY Y1 blocker 20.7 (no result: m-calpain inh)
CCN(CC)C(=O)CSc1nc(O)c(Cc2ccccc2)c(=O)n1-c1ccccc1C	none (no result: NPY-Y2 antag, NPY Y1 blocker)
Cc1nc2c3cc(Cl)ccc3n(CCN3CCCCC3)c2s1	NPY-Y2 antag 33.3, NPY Y1 blocker 25.1
CCCn1c(=S)[nH]c2cc(C(=O)N3CCc4ccccc4C3)ccc2c1=O	m-calpain inh 57.2 (no result: NPY-Y2 antag)
O=C(c1cnccn1)N(Cc1ccco1)C1(C(=O)NC2CCCC2)CCCCC1	NPY-Y2 antag 33.2, NPY Y1 blocker 41.6
Cc1ccccc1C(=O)c1c[nH]c(C(N)=O)c1	NPY1 pot ag 111
CS(=O)(=O)c1ccc2nc(N)sc2c1	NPY1 pot ag 41.0
Cc1ccc(NC(=O)COc2cccc(/C=C3\SC(=S)N(CCC(=O)O)C3=O)c2)cc1Cl	m-calpain inh 75.7 (no result: NPY-Y2 antag, NPY Y1 blocker)
CCN(CC)S(=O)(=O)c1ccc(NC(=O)COC(=O)CNS(=O)(=O)/C=C/c2ccccc2)cc1	none
COCCCNC1=C(Cl)C(=O)c2ccccc2C1=O	none (no result: NPY-Y2 antag, NPY Y1 blocker)
CCC(C)NC(=O)CSc1nc2ccc(N3CCOCC3)cc2c(=O)n1CCc1ccccc1 (configuration not stated)	none
OC(COc1ccc(C2C=CCC2)cc1)CN1CCCCC1 (configuration not stated)	NPY1 pot ag 59.7, NPY2 pot ag 73.1
Cc1c(Cl)cn2c(=O)cc(CN3CCN(c4ccc(F)cc4)CC3)nc2c1Cl	none (no result: NPY-Y2 antag)
CC1(C)CC(=O)C2=C(C1)OC(N)=C(C#N)C2c1cc2c(cc1[N+](=O)[O-])OCO2 (configuration not stated)	none
COC(=O)CNC(=O)c1sc2ncn(CC(=O)Nc3ccc(C)c(Cl)c3)c(=O)c2c1C	m-calpain inh 51.6 (no result: NPY-Y2 antag)
C=CCN(CC=C)CCOc1ccc(OC(C)C)cc1	none (no result: NPY-Y2 antag)
Cc1ccc(NC(=O)/C=C\C(=O)NCC(=O)O)cc1	none (no result: NPY-Y2 antag)
CCn1c(O)c(N=NC(=O)c2ccc(CSc3nncn3C)cc2)c2ccccc21	none
